Most compounds without a hit are left out; they make up all but 5.1% or so of the library.
STAT3 inh – inhibitors of IL-6 induced STAT3 signaling; U3A cells, IL-6 STAT3-luciferase reporter, luminescence; host cell line lacks STAT1; actives 0.89% (n = 190,000); inhibition, % at 5.5 µM;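 active = inhibition above the mean inhibition across all screened compounds plus 3 SD, cut at about 44% in these data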;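 note: 0% = DMSO only wells and 100% = 100 µM nifuroxazide control wells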
STAT1 blocker – STAT1 signaling inhibition; inhibition, % at 5.5 µM; actives 0.35% (n = 200,000); AID 920; NIH 3T3 STAT1-luciferase reporter, IFN-gamma, luminescence;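 active = inhibition above a set limit, the mean inhibition across all tested compounds plus 3 SD, cut at about 34% in these data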;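 note: 0% = IFN-gamma with DMSO and 100% = IFN-gamma with 300 µM nifuroxazide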
STAT3 activator – increases IL-6 driven STAT3 reporter signal | U3A cells, IL-6 STAT3-luciferase reporter, luminescence; 100% = signal with IL-6 EC80 alone | activation (% of control), % at 5.6 µM | actives 0.91% (n = 190,000) | AID 871;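 active = activation above the screen-wide mean of compound activation plus 3 SD, cut at about 130% in these data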;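 note: 0% = background luminescence of wells with medium and substrate only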
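Test system: STAT3-luciferase reporter U3A cells; Detection: reporter luminescence signal; Times: 1 h compound pre-exposure, 6 h IL-6 stimulation, 37 °C; Benchmarks: IL-6-only high control; Also added: IL-6 stimulus at 33 ng/mL final.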
NF-kB neuron act – NF-kB expression increase, human neuronal cells; NF-kB reporter expression; active compounds read high; actives 1.6% (n = 190,000); AID 1239; fold change at 12.5 µM; in the data active = fold change above about 3.3
STAT1 activator – activators of IFN-gamma induced STAT1 signaling; actives 2.6% (n = 200,000); activation (% of control), % at 5.5 µM; NIH 3T3 STAT1-luciferase reporter, luminescence; 100% = IFN-gamma alone, no compound;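 active = activation above the screen-wide mean activation plus 3 SD, cut at about 130% in these data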;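 note: raw ratio to IFN-gamma control signal so 100% means no change and 0% no light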
APP 5'UTR act – activates APP 5'UTR luciferase reporter | SH-SY5Y APP 5'UTR luciferase reporter, luminescence; zero percent = DMSO vehicle wells | activation, % at 2 µM | actives 1% (n = 190,000) | AID 1276;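 active = activation above a set limit, based on mean plus 3 SD of controls, cut at about 140% in these data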
Starred values were filed as active, the others as inactive; . = not tested or not shown.

SMILES | STAT3 inh | STAT1 blocker | STAT3 activator | NF-kB neuron act | STAT1 activator | APP 5'UTR act
COc1ccc(-c2cc(=Nc3cccc(C(=O)O)c3)c3cc(C)ccc3o2)cc1 | 19 | -42 | 90 | 2.2 | 136* | 139*
O=c1[nH]c(O)c(N=Nc2ccc(S(=O)(=O)N3CCOCC3)cc2)c(=O)[nH]1 | -1 | -1 | 105 | 1.2 | 99 | -10
Cc1cc(S(N)(=O)=O)ccc1N=Cc1c(O)n(-c2ccccc2)c(=O)[nH]c1=O | 1 | 0 | 102 | 1.3 | 98 | 20
COC(=O)C(=O)N1CC2(C)CNCC(C)(C1)C2=O | -5 | -7 | 108 | 1 | 105 | -13
CC1=NN(c2ccccc2)C(=O)C1/C=C1/C(=O)NC(=O)N(c2cccc(C)c2)C1=O (centres undefined) | -50 | -5 | 150* | 1.2 | 105 | 7
COc1ccc(C2CN(C)CC2C(=O)c2ccc(C)cc2)cc1Cl (centres undefined) | 21 | 9 | 86 | 1.1 | 91 | -10
COCCNP(=O)(c1ccccc1)c1nc2ccccc2s1 (centres undefined) | -8 | 0 | 112 | 0.73 | 100 | 8
NCCc1nc2ccccc2s1 | -33 | 5 | 133* | 1.1 | 97 | 3
CN1CCC(O)(c2ccc(Cl)cc2)C(C(=O)c2ccc(Cl)cc2)C1 (centres undefined) | 13 | -4 | 97 | 1.6 | 102 | 2
O=C(O)c1cn(Cc2ccccc2)nc1-c1ccccc1 | 6 | 2 | 97 | 0.98 | 97 | -4
CN1CC(C(=O)c2ccccc2)C(C(=O)c2ccccc2)C1 (centres undefined) | -3 | -28 | 109 | 4.3* | 125 | 82
Clc1ccc(OCC#CCN2CCCCCC2)cc1 | 0 | -12 | 105 | . | 112 | 30
CCCCCCOc1ccc(CN2CCN(C)CC2)cc1 | 19 | -11 | 88 | 1.1 | 110 | 144*
OC(CCNCCc1c[nH]c2ccccc12)C(F)(F)Cl (centres undefined) | -3 | 5 | 103 | 0.95 | 94 | -10
CC(C)NS(=O)(=O)c1ccc(OCC(=O)N2CCN(C)CC2)cc1 | 11 | 1 | 98 | 1.2 | 99 | -4
O=c1[nH]c(O)c(N=Nc2ccc3c(c2)OCCO3)c(=O)[nH]1 | 79* | 41* | 37 | 1.1 | 61 | 34
COc1ccc(CCn2c(O)c(C=NCc3ccc4c(c3)OCO4)c(=O)[nH]c2=O)cc1OC | -17 | -47 | 117 | 1 | 143* | 15
O=c1c2ccccc2nc(CSc2ncnc3nc[nH]c23)n1-c1ccccc1 | 6 | -4 | 99 | 3.9* | 104 | 6
COc1ccc(OCC(=O)N2CCN(Cc3c[nH]c4ccccc34)CC2)cc1 | -35 | 6 | 135* | 1 | 94 | -9
C=CCNC(=S)/N=C/c1c(O)[nH]c(=O)[nH]c1=O | -1 | 4 | 100 | 0.97 | 97 | 3
NC(=S)/N=C/c1c(O)[nH]c(=O)[nH]c1=O | 3 | 0 | 101 | 3.4* | 99 | 24
CC(/C=N/NC(=O)c1n[nH]c2c1CCC2)=C\c1ccccc1 | -32 | -24 | 127 | 6.9* | 122 | -94
COc1ccc(-n2c(/C=C3\C(=O)Nc4ccccc43)nc3ccccc3c2=O)cc1 | 18 | -2 | 87 | 0.93 | 101 | -11
O=C(COc1ccccc1)N1CCN(Cc2c[nH]c3ccccc23)CC1 | -22 | 5 | 125 | 1.1 | 96 | -3
CN1C(=O)C(Cc2cccc3ccccc23)C(=O)N(C)C1=O | 1 | 2 | 101 | 0.8 | 98 | 20
SMILES | STAT3 inh | STAT1 blocker | STAT3 activator | NF-kB neuron act | STAT1 activator | APP 5'UTR act
NP(=O)(OCC(F)(F)F)Oc1ccccc1 (centres undefined) | 8 | 1 | 101 | . | 94 | -7
CC(C)C/C(=N/O)c1c[nH]c2ccccc12 | -32 | 8 | 134* | 0.91 | 93 | .
O=c1[nH]c(=S)[nH]c(O)c1N=Nc1cc2c(cc1[N+](=O)[O-])OCO2 | 8 | 4 | 99 | 1.1 | 95 | -13
CCN(CC)C(=O)c1ccc(NC(=O)Nc2ccccc2F)cc1 | 86* | 62* | 32 | 1.6 | 42 | 121
CN1C(=O)C(Cc2c[nH]c3ccccc23)C(=O)N(C)C1=O | -66 | 9 | 159* | 1.2 | 92 | 10
CC1=NN(c2ccccc2)C(=O)C1/C=C1/C(=O)NC(=O)N(c2cc(C)cc(C)c2)C1=O (centres undefined) | -44 | 5 | 144* | 1.4 | 95 | 3
CN1CCN(c2ccc(N)cc2Cl)CC1 | 16 | 13 | 93 | 1 | 88 | 8
CNC(=O)c1cccn(Cc2ccc(C(F)(F)F)cc2)c1=O | 46* | 37* | 64 | 2.2 | 65 | -5
O=c1[nH]c(=S)[nH]c(O)c1N=Nc1ccc2c(c1)OCO2 | 5 | -31 | 96 | 1.2 | 130* | 40
O=C(c1ccc(N2CCCCCC2)c([N+](=O)[O-])c1)N1CCC2(CC1)OCCO2 | -3 | 2 | 105 | 0.82 | 96 | -4
CN1CCN(C(=O)COc2ccc(-c3nc4ccccc4s3)cc2)CC1 | 85* | 49* | 28 | 4.3* | 55 | 135*
CC(C)(C)C(=O)c1cn(Cc2ccccc2)c2ccccc12 | -2 | -32 | 106 | 0.81 | 126 | 1
CC1=CC(=C2C(=O)NC(=S)NC2=O)C=C(C(F)(F)F)N1CCc1ccccc1 | 3 | 1 | 102 | 0.89 | 99 | -92
O=C1Nc2ccccc2/C1=C/c1cnc[nH]1 | 57* | -19 | 58 | 0.6 | 117 | 1
Cc1ccc(-n2c(O)c(C=Nc3ccccc3N)c(=O)[nH]c2=O)cc1C | -1 | -40 | 104 | 2.7 | 137* | 135*
CCC(CO)(C(=O)OC1C[N+]2(C)CCC1CC2)c1ccccc1 (centres undefined) | 12 | -9 | 95 | 1.1 | 106 | 12
Cc1cccc(N2C(=O)NC(=O)/C(=C/c3cc4c(cc3[N+](=O)[O-])OCO4)C2=O)c1 | 8 | 7 | 103 | 1.2 | 93 | 11
O=C(Nc1ccc(OC(=O)N2CCCC2)cc1)N1CCOCC1 | 10 | 1 | 95 | 1 | 99 | -4
O=c1[nH]c(=S)[nH]c(O)c1N=Nc1ccc(OC(F)F)cc1 | 28 | -53 | 81 | 1.2 | 147* | 95
CC1=NN(c2ccccc2)C(=O)/C1=C/c1c(O)[nH]c(=S)[nH]c1=O | -39 | 11 | 146* | 1.1 | 86 | -3
C/C(=C/C=C/[C@@H](C)C(=O)O)[C@H]1CN[C@H](C(=O)O)[C@H]1CC(=O)O | 14 | 2 | 98 | 1.5 | 98 | -11
Cc1cc(C(=O)N=Nc2c(O)n(C)c3ccccc23)c(C)o1 | 11 | -33 | 90 | 2.2 | 129* | 76
